Experimental data from paper PMC3424002 (ACS medicinal chemistry letters, 2012).
“Also recorded” adds a separate entry of the source.

Columns and labels:
rat mGluR5 = rat mGluR5 (Rattus norvegicus, UniProt P31424); assay type: cell-based; conditions: for effect on IP1 levels / accumulation: in the absence of QA (agonist)
mice [1] = assay: Novel open-field test; assay type: in vivo, mouse; conditions: for locomotor activity / amount of time spent in the center of the novel open-field: i.p. 15 minutes prior to testing; for locomotor activity: Figure 3A; for amount of time spent in the center of the novel open-field: Figure 3B
How it was run: (§1)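 Mice received test compound by ip injection 15 min before testing, with each compound compared against its own within-group vehicle cohort. Compounds were suspended in 2% ethanol, 10% Tween 80 and water; one reference NAM was instead dissolved in saline. Prototypical mGluR5 NAMs served as positive controls. There were 10–12 mice per dose, and data are means ± SEM analysed by one-way ANOVA with Bonferroni post hoc test.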

mice [2] = assay: Light-dark box test; assay type: in vivo, mouse; conditions: i.p. 15 minutes prior to testing; for proportion of time spent in the light compartment: Figure 3C; for number of compartment transitions: Figure 3D
How it was run: as §1

mice [3] = assay: Mouse models of anxiety-like behaviors; assay type: in vivo; conditions: for doses giving statistically significant effects consistent with anxiolysis: i.p., open-field and light-dark box tests
mGluR5 [4] = conditions: 10 mg/kg, mouse brain; cited from earlier work
mGluR5 [5] = biological target: mGluR5 (Rattus norvegicus, UniProt P31424); assay: Displacement of [3H]1; assay type: binding; conditions: ratio of Ki values versus 1 (MPEP)
[6] = test system: 63 additional receptors and ion channels; assay: Screening in 63 additional receptors and ion channels; assay type: binding; conditions: 100 nM; any of 63 additional receptors and ion channels

Chain of rat mGluR5 (P31424 21-1203): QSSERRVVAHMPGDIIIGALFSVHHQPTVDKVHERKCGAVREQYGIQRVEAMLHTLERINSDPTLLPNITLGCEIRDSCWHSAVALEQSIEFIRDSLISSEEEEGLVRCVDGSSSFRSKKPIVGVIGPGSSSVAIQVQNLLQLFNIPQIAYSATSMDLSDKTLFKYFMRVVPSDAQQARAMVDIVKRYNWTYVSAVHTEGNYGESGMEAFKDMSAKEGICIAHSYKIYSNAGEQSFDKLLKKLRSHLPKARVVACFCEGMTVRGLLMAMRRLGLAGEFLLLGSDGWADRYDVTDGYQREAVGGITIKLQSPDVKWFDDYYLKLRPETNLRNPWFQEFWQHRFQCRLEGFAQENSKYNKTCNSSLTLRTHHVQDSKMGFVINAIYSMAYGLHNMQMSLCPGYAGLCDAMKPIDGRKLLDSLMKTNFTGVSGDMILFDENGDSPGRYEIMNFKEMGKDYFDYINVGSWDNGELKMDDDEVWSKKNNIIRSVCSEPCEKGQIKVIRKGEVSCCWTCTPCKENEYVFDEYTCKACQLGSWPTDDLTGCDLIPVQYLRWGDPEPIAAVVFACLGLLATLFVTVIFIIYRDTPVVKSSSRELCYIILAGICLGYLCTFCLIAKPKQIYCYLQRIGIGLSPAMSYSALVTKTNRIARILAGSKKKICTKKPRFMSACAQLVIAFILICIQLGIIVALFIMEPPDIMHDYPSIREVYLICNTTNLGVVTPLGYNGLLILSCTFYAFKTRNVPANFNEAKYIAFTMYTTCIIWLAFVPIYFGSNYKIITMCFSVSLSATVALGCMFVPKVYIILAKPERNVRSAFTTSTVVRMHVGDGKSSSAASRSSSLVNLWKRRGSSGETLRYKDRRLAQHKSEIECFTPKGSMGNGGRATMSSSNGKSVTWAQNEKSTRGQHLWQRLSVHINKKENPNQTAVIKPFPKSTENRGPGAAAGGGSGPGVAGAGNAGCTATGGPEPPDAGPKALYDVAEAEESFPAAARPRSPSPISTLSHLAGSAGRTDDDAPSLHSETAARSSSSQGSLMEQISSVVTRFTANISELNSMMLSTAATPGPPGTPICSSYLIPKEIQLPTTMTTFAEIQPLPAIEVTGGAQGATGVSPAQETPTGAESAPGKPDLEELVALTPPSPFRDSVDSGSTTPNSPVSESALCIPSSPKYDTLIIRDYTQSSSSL
Chain of mGluR5 (Rattus norvegicus, UniProt P31424) (P31424 21-1203): as above

fold increase in mGluR5 binding affinity over compound 1 (mGluR5 [5])	inhibition of binding at other targets [6] [%]	SMILES	effect on IP1 levels / accumulation (rat mGluR5)	overall / locomotor activity at the highest tested doses (mice [1])	locomotor activity (mice [1])	amount of time spent in the center of the novel open-field (mice [1])	proportion of time spent in the light compartment (mice [2])	number of compartment transitions (mice [2])	anxiolytic effects at the highest tested doses (mice [3])	doses giving statistically significant effects consistent with anxiolysis (mice [3]) [mg/kg]	mGluR5 receptor occupancy (mGluR5 [4])	effect on IP1 levels (agonist) (rat mGluR5; agonist stimulation of mGluR5)
		Cc1cccc(C#Cc2ccccc2)n1 [Compound 1, 2-methyl-6-(phenylethynyl)pyridine, reference compound]	potently decreased IP1 levels from baseline; also recorded: dose-dependent inverse agonism	no corresponding loss of locomotor activity	dose-dependently increased	dose-dependently increased	dose-dependently increased	dose-dependently increased	loss of anxiolytic effects	3 to 30	full	
		Cc1nc(C#Cc2cccnc2)cs1 [Compound 2, 3-((2-methyl-1,3-thiazol-4-yl)ethynyl)pyridine, reference compound]	potently decreased IP1 levels from baseline; also recorded: dose-dependent inverse agonism		dose-dependently increased	dose-dependently increased	dose-dependently increased	dose-dependently increased		10		
approximately 24 fold	< 13	Cc1cccc(C#Cc2cc(F)cc(C#N)c2)n1 [Compound 7i]	potently decreased IP1 levels from baseline; also recorded: dose-dependent inverse agonism	no corresponding loss of locomotor activity	dose-dependently increased	dose-dependently increased	dose-dependently increased	dose-dependently increased	loss of anxiolytic effects	0.3		
		N#Cc1cc(F)cc(C#Cc2cccc(C#N)n2)c1 [Compound 7j]	potently decreased IP1 levels from baseline; also recorded: dose-dependent inverse agonism	depression in overall activity	dose-dependently increased	dose-dependently increased	dose-dependently increased	dose-dependently increased	loss of anxiolytic effects	0.1 to 0.3		
		N[C@@H](Cn1oc(=O)[nH]c1=O)C(=O)O [QA, quisqualic acid]										dose-dependently increased IP1 levels; also recorded: increased IP1 accumulation
